{"data": "Published values pooled from the literature", "PTGS1": "Prostaglandin G/H synthase 1 (PTGS1, Ovis aries, UniProt P05979)", "ALDH3A1": "Aldehyde dehydrogenase, dimeric NADP-preferring (ALDH3A1, Homo sapiens, UniProt P30838)", "IPMK": "Inositol polyphosphate multikinase (IPMK, Homo sapiens, UniProt Q8NFU5)", "rep main protease": "Replicase polyprotein 1ab, main protease (rep, Porcine epidemic diarrhea virus, UniProt P0C6Y4)", "rep papain-like protease": "Replicase polyprotein 1ab, papain-like protease (rep, Porcine epidemic diarrhea virus, UniProt P0C6Y4)", "MAP2K2": "Dual specificity mitogen-activated protein kinase kinase 2 (MAP2K2, Homo sapiens, UniProt P36507)"}
{"SMILES": "NS(=O)(=O)c1ccc(-n2nc(-c3nnc(S)o3)cc2-c2ccccc2)cc1", "target": "PTGS1", "test": "enzyme activity, inhibitor", "IC50": "7.78 µM"}
{"SMILES": "OC[C@H]1O[C@@H](Oc2ccc(O)c3cccc(O)c23)[C@H](O)[C@@H](O)[C@@H]1O", "target": "ALDH3A1", "test": "enzyme activity, inhibitor, fluorescence", "IC50": "< 10 µM"}
{"SMILES": "COc1ccc(N2CCN(Cc3cn4c(-c5ccc(Br)cc5)nnc4s3)CC2)cc1", "target": "Aifm2 (Mus musculus, UniProt Q8BUE4, L360F)", "test": "enzyme activity, inhibitor, absorbance", "IC50": "~0.518 µM"}
{"SMILES": "O=C(Nc1ccc(-c2ccccc2)cc1)c1cnn(-c2ccc([N+](=O)[O-])cc2)c1C(F)(F)F", "target": "PTGS1", "test": "enzyme activity, inhibitor", "IC50": "5.91 µM"}
{"SMILES": "COCCNc1nc(NCc2cccc(C(=O)Nc3ccc(OC)cc3)c2)nc2[nH]cnc12", "target": "IPMK", "test": "enzyme activity, inhibitor", "IC50": "63 µM"}
{"SMILES": "CCC(C(=O)NCc1cc(O)c(O)c(Br)c1)c1ccccc1 (stereo not shown)", "target": "rep main protease", "test": "enzyme activity, inhibitor, FRET", "IC50": "7.53 µM"}
{"SMILES": "NS(=O)(=O)c1ccc(-n2nc(C(=O)NN=Cc3ccc(O)cc3)cc2-c2ccccc2)cc1", "target": "PTGS1", "test": "enzyme activity, inhibitor", "IC50": "3.84 µM"}
{"SMILES": "CC(=O)Oc1cccc(C(=O)NCc2cc(O)c(O)c(Br)c2)c1C", "target": "rep papain-like protease", "test": "enzyme activity, inhibitor, FRET", "IC50": "2.76 µM"}
{"SMILES": "C=C1CC/C=C(\\C)CC[C@@H]2[C@@H]1CC2(C)C", "target": "Transient receptor potential cation channel subfamily V member 1, non-phosphorylated (TRPV1, Homo sapiens, UniProt Q8NER1)", "test": "ion current, patch clamp", "IC50": "0.587 µM"}
{"SMILES": "O=C(NCc1cc(O)c(O)c(Br)c1)N1CCCC1", "target": "rep main protease", "test": "enzyme activity, inhibitor, FRET", "IC50": "2.88 µM"}
{"SMILES": "NS(=O)(=O)c1ccc(-n2nc(C(=O)NN=Cc3ccccc3O)cc2-c2ccccc2)cc1", "target": "PTGS1", "test": "enzyme activity, inhibitor", "IC50": "3.91 µM"}
{"SMILES": "CC#CC(=O)N[C@H]1CCCN(c2c(F)cc(C(N)=O)c3[nH]c(C)c(C)c23)C1", "target": "MAP2K2", "test": "enzyme activity, inhibitor", "IC50": "> 5 µM"}
{"SMILES": "COc1cc(C=NNC(=O)c2cc(-c3ccccc3)n(-c3ccc(S(N)(=O)=O)cc3)n2)cc(OC)c1OC", "target": "PTGS1", "test": "enzyme activity, inhibitor", "IC50": "7.21 µM"}
{"SMILES": "Cc1ccc(S(=O)(=O)[N](Nc2ccc([N+](=O)[O-])cc2[N+](=O)[O-])[Sn]([Cl])[Cl])cc1", "target": "PTGS1", "test": "enzyme activity, inhibitor", "IC50": "45.9 µM"}
{"SMILES": "COCCNc1nc(NCc2cccc(-c3ccc(OC)cc3)c2)nc2[nH]cnc12", "target": "IPMK", "test": "enzyme activity, inhibitor", "IC50": "38 µM"}
{"SMILES": "Cn1c(C(=O)NCc2cc(O)c(O)c(Br)c2)cc2ccccc21", "target": "rep papain-like protease", "test": "enzyme activity, inhibitor, FRET", "IC50": "8.08 µM"}
{"SMILES": "COCCNc1nc(NCc2cccc(C(=O)Oc3ccc(OC)cc3)c2)nc2[nH]cnc12", "target": "IPMK", "test": "enzyme activity, inhibitor", "IC50": "14 µM"}
{"SMILES": "COc1ccc(C(=O)NCc2cc(Br)c(OC)c(OC)c2)cc1", "target": "rep main protease", "test": "enzyme activity, inhibitor, FRET", "IC50": "5.19 µM"}
{"SMILES": "CC(C)N(CCC(=O)c1ccc2ccccc2c1)Cc1ccccc1", "target": "ALDH3A1", "test": "enzyme activity, inhibitor, fluorescence", "IC50": "< 10 µM"}
{"SMILES": "N=C(N)c1ccc2nc(-c3cc(CC(=O)N[C@@H](CC(=O)O)C(=O)O)cc(-c4cc(S(N)(=O)=O)ccc4O)c3O)[nH]c2c1", "target": "Coagulation factor VII (F7, Homo sapiens, UniProt P08709)", "test": "enzyme activity, inhibitor", "IC50": "0.035 µM"}
{"SMILES": "CC#CC(=O)N1CC[C@@H](n2c(=O)n(-c3ccc(Oc4ccccc4)cc3)c3c(N)ncnc32)C1", "target": "MAP2K2", "test": "enzyme activity, inhibitor", "IC50": "> 5 µM"}
{"SMILES": "COc1cc(NC(=O)c2cnn(-c3ccc([N+](=O)[O-])cc3)c2C(F)(F)F)cc(OC)c1OC", "target": "PTGS1", "test": "enzyme activity, inhibitor", "IC50": "4.51 µM"}
{"SMILES": "O=C(NCc1cc(O)c(O)c(Br)c1)c1nccs1", "target": "rep main protease", "test": "enzyme activity, inhibitor, FRET", "IC50": "2.52 µM"}
{"SMILES": "CN1CCC(CNc2ccc3ncc(-c4cccc(OC(F)(F)F)c4)n3n2)CC1", "target": "D(1A) dopamine receptor (DRD1, Homo sapiens, UniProt P21728)", "test": "cAMP, antagonist", "IC50": "6.66 µM"}
{"SMILES": "COc1cc(CNC(=O)c2ccccc2C)cc(Br)c1OC", "target": "rep main protease", "test": "enzyme activity, inhibitor, FRET", "IC50": "6.79 µM"}
{"SMILES": "CC(=NNC(=O)c1cc(-c2ccccc2)n(-c2ccc(S(N)(=O)=O)cc2)n1)c1ccc(C)cc1", "target": "PTGS1", "test": "enzyme activity, inhibitor", "IC50": "3.32 µM"}
{"SMILES": "O=C(NCc1cc(O)c(O)c(Br)c1)c1cccc(C(F)(F)F)c1", "target": "rep papain-like protease", "test": "enzyme activity, inhibitor, FRET", "IC50": "1.95 µM"}
{"SMILES": "O=C1NC(=O)c2c1c(-c1ccccc1Cl)cc1[nH]c3ccc(O)cc3c21", "target": "Serine/threonine-protein kinase WNK3 (WNK3, Homo sapiens, UniProt Q9BYP7)", "test": "enzyme activity, inhibitor", "IC50": "1.49 µM"}
